Measurements from article PMC7231841 (Redox Biology, 2020).

How the values were obtained:
[1] = test system: serum IL-1β, IL-6, TNF-α and IFN-γ; experiment: LPS challenge mouse acute inflammation model; type: in vivo, C57BL/6 mice; settings: oral, 3 days, LPS 300 μg/kg IP
Procedure, shortened: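 Female C57BL/6 mice (6–8 weeks, 18–20 g) were acclimatised for 2 days. LPS 300 μg/kg/day was given IP in 500 μL on days −3, −2 and −1 (n = 8 per LPS group). Test compound (10 or 40 mg/kg/day) was given intragastrically in 500 μL saline 4 h after each LPS dose. Dexamethasone 10 mg/kg/day served as positive control. Saline IP controls had n = 3. Sera were taken 24 h after the last dose for cytokine ELISA.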

[2] = HPLC assay for H2O2-induced drug release; type: physicochemical
Procedure, shortened: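 A 10 mM DMSO stock of test compound was diluted to 50 μM final in PBS (10 mM, pH 7.4). H2O2 was added at graded levels (24 h incubation) or at 10 mM (time course), then vortexed. Incubation was at 37 °C in triplicate. Samples taken at intervals were injected directly onto C18 HPLC (70% methanol, 0.5 mL/min, DAD detection). Percent compound came from peak areas against a standard curve.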

[3] = molecular target: Keap1-Nrf2 interaction (Keap1 Kelch domain / FITC-9mer Nrf2 peptide) (Homo sapiens, UniProt Q14145); experiment: Fluorescence polarization; type: binding
Keap1-Nrf2 interaction (Keap1 Kelch domain / FITC-9mer Nrf2 peptide), sequence (Q14145 322-609): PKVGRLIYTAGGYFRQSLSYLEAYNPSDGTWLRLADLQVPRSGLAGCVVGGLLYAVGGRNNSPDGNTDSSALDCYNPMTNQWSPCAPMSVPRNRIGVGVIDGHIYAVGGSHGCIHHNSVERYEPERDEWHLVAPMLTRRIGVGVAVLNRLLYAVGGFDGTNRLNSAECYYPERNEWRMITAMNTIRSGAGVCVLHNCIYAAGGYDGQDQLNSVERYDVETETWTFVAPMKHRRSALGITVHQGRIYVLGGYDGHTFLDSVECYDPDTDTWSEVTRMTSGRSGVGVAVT

HepG2-ARE-C8 cells = experiment: Nrf2/ARE luciferase reporter assay; type: cell-based
[4] = In vivo pharmacokinetic assay; parameters: species or system SD rats; settings: rat
[5] = Stability in simulated gastric fluid and simulated intestinal fluid; type: in vitro ADME; settings: after 8 h, 37 °C, 20 μM
Procedure, shortened: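 Test compound (20 μM) was incubated separately in commercial artificial gastric and intestinal juices at 37 °C for various times, in three parallel runs. Proteins were precipitated with methanol, vortexed and centrifuged at 5000 rpm for 5 min. Supernatants were analysed by HPLC (C18, 70% methanol, 0.5 mL/min) from peak areas.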

RAW264.7 cells [6] = experiment: Antioxidant capacity; type: cell-based, mouse; settings: LPS (20 ng/mL) treated RAW 264.7 cells
Procedure, shortened: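 RAW264.7 cells were pretreated with LPS (20 ng/mL) for 8 h, then exposed to test compound for a further 16 h. SOD activity, GSH-Px activity, GSH/GSSG ratio and MPO activity were measured in the cells. Data are means ± SEM of 3 independent observations, with one-way ANOVA.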

[7] = Parallel artificial membrane permeability assay; type: physicochemical; settings: PAMPA
Procedure, shortened: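 Effective permeability (Pe) at pH 7.4 was measured by double-sink PAMPA.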

[8] = Liver microsome stability; type: in vitro ADME, rat
Procedure, shortened: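 Rat (CD-1 male) liver microsomes from a 20 mg/mL stock were shaken in PBS at 37 °C for 10 min. Test compound was added from a 0.5 mM DMSO solution, with a 20 μM test level. After 5 min preincubation, the reaction was started with NADPH (6 mM stock). It was quenched with ice-cold acetonitrile at 0, 5, 15, 30 and 45 min. Samples were centrifuged at 5000 rpm for 15 min and supernatants analysed by LC-MS/MS. Ketanserin served as reference.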

pH stability in PBS = type: physicochemical; settings: pH 4 to 10, 24 h, 37 °C, 20 μM
Procedure, shortened: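 PBS was adjusted to pH 4–10 with 0.1 M HCl or NaOH. Test compound (20 μM) was incubated at 37 °C for 24 h, in triplicate. Solutions were filtered and injected directly on HPLC three times. Percent remaining came from peak areas.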

RAW264.7 cells [9] = experiment: qRT-PCR and Western blot of Nrf2-ARE driven genes in LPS-treated cells; type: cell-based, mouse; settings: 20 ng/mL LPS 8 h
Procedure, shortened: (§1)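 RAW264.7 cells were pretreated with LPS (20 ng/mL) for 8 h, then exposed to test compound for 16 h. Total RNA was extracted with TRIzol and reverse-transcribed, followed by real-time qRT-PCR. mRNA was normalised to β-actin and expressed as fold of control. Data are means ± SEM, n = 3 independent observations, one-way ANOVA.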

Plasma stability = type: in vitro ADME, rat; settings: 20 μM, 37 °C
Procedure, shortened: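 Test compound (20 μM) was incubated in plasma at 37 °C for various times, in three parallel runs. Proteins were precipitated with methanol, vortexed and centrifuged at 12,000 rpm for 5 min. Supernatants were analysed by HPLC from peak areas.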

RAW264.7 cells [10] = experiment: Inflammatory factors; type: cell-based, mouse
Procedure, shortened: as §1

C[C@@H]1C[C@H]2[C@@H]3CCC4=CC(=O)C=C[C@]4(C)[C@@]3(F)[C@@H](O)C[C@]2(C)[C@@]1(O)C(=O)CO [DXM, Dexamethasone, reference compound]
Anti-inflammation effect on serum pro-inflammatory cytokines ([1]; 10 mg/kg): diminished inflammatory response

COc1ccc(S(=O)(=O)N(CC(=O)N2CCSC2=O)c2ccc(N(CC(=O)N3CCSC3=O)S(=O)(=O)c3ccc(OC)cc3)c3ccccc23)cc1 [pro1, N,N'-(naphthalene-1,4-diyl)bis(4-methoxy-N-(2-oxo-2-(2-oxothiazolidin-3-yl)ethyl)benzenesulfonamide)]
Production of compound 1 from the prodrug in the presence of H2O2 ([2]; H2O2 (10 mM), PBS pH 7.4, 37 °C, UPLC/HRMS): cannot be observed even after 12 h | Inhibition against Keap-Nrf2 interaction in the FP assay [3]: no inhibition

COc1ccc(S(=O)(=O)Nc2ccc(N(CC(=O)N3CCSC3=O)S(=O)(=O)c3ccc(OC)cc3)c3ccccc23)cc1 [pro2, 4-methoxy-N-(4-((4-methoxyphenyl)sulfonamido)naphthalen-1-yl)-N-(2-oxo-2-(2-oxothiazolidin-3-yl)ethyl)benzenesulfonamide]
Prodrug released to parent compound 2 ([2]; 1 mM H2O2, incubating 24 h, PBS pH 7.4, 37 °C): approximately 60% | Time to complete release to the parent compound 2 ([2]; 10 mM H2O2, PBS pH 7.4, 37 °C): ≤ 3 h | Conversion to parent compound 2 determined by HPLC ([2]; 10 mM H2O2, within 3 h): > 98% | Relative ARE induction activity under normal conditions (HepG2-ARE-C8 cells; HepG2-ARE-C8 cells, no LPS): nearly inactive | Relative ARE induction activity under various concentrations of LPS (HepG2-ARE-C8 cells; LPS pretreatment 8 h, then compound 200 nM for 12 h): LPS concentration-dependent enhancement of Nrf2-ARE inducing activity | Cl_F ([4]; I.V. (2 mg/kg)): 18.5 ± 3.9 mL/min/kg | Vz_F ([4]; I.V. (2 mg/kg)): 6.44 ± 4.09 L/kg | Vz_F ([4]; P.O. (10 mg/kg)): 4.79 ± 2.17 L/kg | bioavailability ([4]; male, SD, plasma, oral): 68.1% | CL/F ([4]; male, SD, plasma, po, 10 mg/kg): 26.4 ± 1.14 mL/min/kg | Remaining in simulated gastric fluid (SGF) [5]: more than 50% | Remaining in simulated intestinal fluid (SIF) [5]: more than 50% | Activities of SOD and GSH-Px (RAW264.7 cells [6]): significantly restored the activities | GSH/GSSG ratio and MPO activity (RAW264.7 cells [6]): restored the levels nearly back to normal | Pe at pH 7.4 [7]: 6.35 10−6 cm/s | Stability in co-incubation with rat liver microsomes [8]: quite stable | Stability to hydrolysis in PBS (pH stability in PBS): relatively stable | Transcription of Nrf2 targeted genes (HO-1, NQO1, GCLM mRNA) (RAW264.7 cells [9]; compound 500 nM, qRT-PCR): highly enhanced the transcription | Protein levels of Nrf2 and downstream antioxidant enzymes (RAW264.7 cells [9]; then compound 16 h, Western blot): remarkably accumulated Nrf2 protein and elevated downstream antioxidant enzymes | Stability in rat plasma (Plasma stability): quite stable | Anti-inflammation effect on serum pro-inflammatory cytokines ([1]; 10 mg/kg): comparable therapeutic effects with DXM | Anti-inflammation effect on serum pro-inflammatory cytokines ([1]; 40 mg/kg (high dose)): more potent effects | Inhibition against Keap-Nrf2 interaction in the FP assay [3]: no inhibition | LPS-induced elevation of IL-1β and IL-6 protein (RAW264.7 cells [10]; LPS (20 ng/mL) 8 h, Western blot): almost completely suppressed the elevation | mRNA levels of IL-1β and IL-6 (RAW264.7 cells [10]; LPS (20 ng/mL) 8 h, qRT-PCR): significant suppression effects | Suppression of IL-1β, IL-6 and TNF-α production (RAW264.7 cells [10]; LPS (20 ng/mL), culture supernatants, ELISA): obvious superiority in the suppression
